Screening data as filed in PubChem.
Sampled rows, rich in hits. Any-hit rate of the full collection: about 2.9%.
TRPC6 inhibitor – inhibitors of mouse TRPC6 channel. AID 2553. B-score at 10 µM. Q61143. HEK293-TRPC6, membrane potential dye, ACh-evoked depolarization; hits give low values. 1.1% of 310,000 active;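 active = B-score under library mean minus 3 SD, initial fluorescence not abnormally high, positive integrated signal ratio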;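 also: B-score derived from integrated fluorescence ratio over the kinetic read; more negative B-score means stronger inhibition of depolarization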
Target sequence (Q61143 whole entry, looked up): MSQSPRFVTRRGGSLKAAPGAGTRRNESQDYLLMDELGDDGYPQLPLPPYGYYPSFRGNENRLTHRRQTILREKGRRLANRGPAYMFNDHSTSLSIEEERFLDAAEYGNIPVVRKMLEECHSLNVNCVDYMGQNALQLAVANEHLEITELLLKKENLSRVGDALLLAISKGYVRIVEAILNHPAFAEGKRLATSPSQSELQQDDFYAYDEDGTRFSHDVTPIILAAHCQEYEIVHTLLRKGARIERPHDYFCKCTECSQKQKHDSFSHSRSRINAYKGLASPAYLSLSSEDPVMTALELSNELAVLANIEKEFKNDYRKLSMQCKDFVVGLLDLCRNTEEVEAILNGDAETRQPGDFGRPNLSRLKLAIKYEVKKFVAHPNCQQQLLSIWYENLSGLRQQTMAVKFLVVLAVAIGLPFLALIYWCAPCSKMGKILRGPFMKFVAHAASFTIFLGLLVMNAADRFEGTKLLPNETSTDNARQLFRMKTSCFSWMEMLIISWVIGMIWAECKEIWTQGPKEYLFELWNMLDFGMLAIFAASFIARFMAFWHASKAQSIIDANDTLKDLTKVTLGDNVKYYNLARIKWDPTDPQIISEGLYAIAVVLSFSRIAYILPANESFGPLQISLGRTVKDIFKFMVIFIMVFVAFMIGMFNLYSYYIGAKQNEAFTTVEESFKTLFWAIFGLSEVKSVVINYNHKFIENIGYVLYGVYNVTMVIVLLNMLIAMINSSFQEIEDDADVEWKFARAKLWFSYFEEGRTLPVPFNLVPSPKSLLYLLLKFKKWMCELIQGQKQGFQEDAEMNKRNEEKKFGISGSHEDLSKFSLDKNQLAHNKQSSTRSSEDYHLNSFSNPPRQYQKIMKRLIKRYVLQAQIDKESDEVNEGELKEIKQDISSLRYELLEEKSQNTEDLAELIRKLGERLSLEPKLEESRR
TRPC6 act – activators of mouse TRPC6 channel; 0.13% of 310,000 active; AID 2550; B-score at 10 µM; HEK293-TRPC6 membrane potential dye fluorescence; hits give high values;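 active = B-score of the integrated fluorescence ratio above library mean plus 3 SD, and starting fluorescence ratio within library mean plus 5 SD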;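 also: higher score means more depolarization so channel activation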
TRPC4 agonist – activators of mouse TRPC4 channel. Q9QUQ5. HEK293 TRPC4beta/mu-opioid, Fluo4 calcium fluorescence; hits give high values. B-score at 10 µM. 0.49% of 310,000 active;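 active = B-score above 5 SD of library B-scores, and initial fluorescence ratio not above library mean plus 5 SD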;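 also: positive B-score marks a calcium rise read as TRPC4 activation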
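System: HEK293 cells stably co-expressing mouse TRPC4beta and mu-opioid receptor; Schedule: Fluo4 dye loading 45 min at room temperature, 110 s recording; Detection: Fluo4 fluorescence, kinetic; Evaluation: B-scored integrated calcium fluorescence ratio; Controls: buffer (low) and maximal DAMGO (high).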
Kir21 block – blocks the mouse Kir2.1 inward-rectifier potassium channel | P35561 | HEK293-Kir2.1, FluxOR thallium flux fluorescence; hits give low values | B-score at 10 µM | 0.85% of 310,000 active;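 active = fluorescence ratio B-score at or below minus 3 SD of library scores, with starting-brightness B-score within 2 SD, cut at about -4.2 in these data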;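 also: channel flux triggered by added potassium and thallium sulfate stimulus; B-score of peak minus minimum fluorescence over baseline after thallium stimulus; more negative B-score means stronger Kir2.1 block with less thallium influx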
TRPC4 inh – TRPC4 (mouse) channel inhibition. Q9QUQ5. HEK293 TRPC4beta/mu-opioid, DAMGO-evoked Fluo4 calcium flux; hits give low values. B-score at 10 µM. 0.39% of 300,000 active;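 active = B-score over 3 SD under the library average, no early fluorescence shift, positive overall ratio signal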
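test system = HEK293 cells with stable TRPC4beta plus mu-opioid receptor expression | detection = Fluo4 Ca2+ flux fluorescence | read-out = integrated fluorescence ratio relative to baseline, converted to per-well B score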
TRPC4 potent – TRPC4 (mouse) allosteric potentiation; 0.42% of 310,000 active; AID 2227; B-score at 10 µM; HEK293 TRPC4beta/mu-opioid, DAMGO EC20, Fluo-4 Ca2+ flux; hits give high values; Q9QUQ5;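 active = B-score of calcium response area above 5 SD of library B-scores, with initial fluorescence ratio within 5 SD of library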;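 also: B-score of integrated fluorescence ratio over time as area under calcium response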
TRPC4 spec 2 – mouse TRPC4 off-target activity of TRPC6 inhibitors, second screen; shares compounds with TRPC6 inhibitor; HEK293 TRPC4/MOR, membrane potential dye fluorescence; channel activated by saturating DAMGO dose; inhibition, % at 10 µM; 42% of 920 active;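 active = compounds whose fluorescence signal differed from control wells by over 3 SD, either direction, in both duplicate plates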
TRPC4 spec – tests whether TRPC6 inhibitors also affect mouse TRPC4; shares compounds with TRPC6 inhibitor; HEK293 TRPC4/mu-opioid, membrane potential fluorescence; activity change, negative = inhibition, % at 10 µM; 61% of 920 active; AID 2777;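 active = rise or fall in signal beyond 3 SD of buffer-only wells in both replicate plates, either sign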;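 also: integrated kinetic ratio of fluorescence range over baseline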
HEK293 MPD ctr 2-1 – second check of TRPC6 inhibitor effects in parental HEK293 cells. shares compounds with TRPC6 inhibitor. parental HEK293 membrane potential dye fluorescence; maximal acetylcholine challenge after compound addition. signal change vs control, % at 10 µM. 31% of 920 active. AID 2779;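 active = membrane potential signal moving either way by over 3 SD of the maximum-effect control, in both duplicate plates, meaning non-specific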
HEK293 MPD ctr-1 – checks TRPC6 inhibitor effects in parental HEK293 cells. shares compounds with TRPC6 inhibitor. parental HEK293 membrane potential dye fluorescence. membrane potential signal change, % at 10 µM. 60% of 920 active. AID 2780;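 active = membrane potential signal shifting up or down by more than 3 SD of buffer-only wells, on both duplicate plates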
HEK293 MPD ctr-2 – checks TRPC6 modulator effects in parental HEK293 cells | shares compounds with TRPC6 inhibitor | membrane potential dye fluorescence | membrane potential signal change, % at 10 µM | 51% of 2,400 active | AID 488924;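 active = membrane potential signal moves up or down beyond 5 SD from buffer-only wells, on both duplicate plates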
HEK293 MPD ctr 2-2 – parental HEK293 nonspecific activity of TRPC6 modulators, second screen; inhibition, % at 10 µM; 14% of 2,400 active; AID 488926; membrane potential dye fluorescence; after compound, maximal acetylcholine stimulation; shares compounds with TRPC6 inhibitor;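 active = membrane potential signal drops by more than 5 SD from the mean control signal, in both duplicate plates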;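 also: plate controls were acetylcholine ECmax control wells for no effect and buffer only wells for full effect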
TRPC4 ctr mod – tests whether TRPC6 modulators also affect mouse TRPC4; HEK293 TRPC4/mu-opioid, membrane potential fluorescence; percent change from control (negative = decrease, positive = increase), % at 10 µM; shares compounds with TRPC6 inhibitor; 69% of 2,400 active; AID 488927;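 active = membrane potential signal moved up or down beyond 5 SD of buffer control wells, in both duplicate plates, actives on both sides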;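 also: plate controls were assay buffer wells for no effect and DAMGO maximal-effect wells for full effect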
TRPC4/MOR inh 2 – second check of whether TRPC6 modulators also affect mouse TRPC4; inhibition, % at 10 µM; shares compounds with TRPC6 inhibitor; AID 488928; HEK293 TRPC4/mu-opioid, membrane potential dye fluorescence; stimulated with maximal-effect DAMGO; 55% of 2,400 active;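 active = drop in membrane potential signal beyond 5 SD of the control wells in both duplicate plates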;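 also: TRPC4 counter screen for TRPC6 hits run under conditions tuned for TRPC6 not TRPC4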
TRPC6 inh conf – mouse TRPC6 inhibitor confirmation. inhibition, % at 10 µM. shares compounds with TRPC6 inhibitor. AID 488960. HEK293-TRPC6, membrane potential dye, ACh-evoked depolarization. 43% of 3,300 active;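 active = fluorescence ratio falls more than 5 SD below the full-stimulation control mean, in both duplicate runs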;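 also: integrated fluorescence ratio of peak minus minimum over baseline after agonist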
TRPC6 act conf – confirmation of mouse TRPC6 activators; shares compounds with TRPC6 inhibitor; HEK293-TRPC6 membrane potential dye fluorescence, FDSS; activation, % at 10 µM; 11% of 2,800 active;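 active = ratio signal rise beyond 5 SD above unstimulated control wells' mean, seen in both duplicate runs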;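 also: plate controls were buffer EC0 wells for no effect and acetylcholine ECmax response for full effect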
* marks the source's active call; other numbers are inactive results.

Results for CCN(CC)c1nc(N2CCN(C)CC2)nc2ccccc12 ?
TRPC6 inhibitor: inactive; TRPC6 act: inactive; TRPC4 agonist: inactive; Kir21 block: 0; TRPC4 inh: inactive; TRPC4 potent: inactive

Results for C=CCOC(=O)C1=C(C)OC(N)=C(C#N)C1c1ccc2c(c1)OCO2 (stereo not drawn) ?
TRPC6 inhibitor: inactive; TRPC6 act: inactive; TRPC4 agonist: inactive; Kir21 block: -1.2; TRPC4 inh: inactive; TRPC4 potent: inactive

Results for Cn1c(=O)n(C)c2cc([N+](=O)[O-])c(N3CCN(CCO)CC3)cc21 ?
TRPC6 inhibitor: -6.8*; TRPC6 act: inactive; TRPC4 agonist: inactive; Kir21 block: 0.26; TRPC4 inh: inactive; TRPC4 potent: inactive; HEK293 MPD ctr-2: -370%*; HEK293 MPD ctr 2-2: 70%*; TRPC4 ctr mod: -50%*; TRPC4/MOR inh 2: 42%*; TRPC6 inh conf: 44%*; TRPC6 act conf: inactive

What do the screens show for `CC(=O)C(Cc1cccc(F)c1)(Cc1cccc(F)c1)C(C)=O`?
TRPC6 inhibitor: -6*; TRPC6 act: inactive; TRPC4 agonist: inactive; Kir21 block: -2.2; TRPC4 inh: inactive; TRPC4 potent: inactive; HEK293 MPD ctr-2: 114%*; HEK293 MPD ctr 2-2: inactive; TRPC4 ctr mod: 34%*; TRPC4/MOR inh 2: inactive; TRPC6 inh conf: inactive

Results for OC(C#CCCN1CCCCC1)(c1ccccc1)C1CCCCC1 (stereo not drawn) ?
TRPC6 inhibitor: -7.5*; TRPC6 act: inactive; TRPC4 agonist: inactive; Kir21 block: -1.3; TRPC4 inh: inactive; TRPC4 potent: inactive; TRPC4 spec 2: inactive; TRPC4 spec: 23%*; HEK293 MPD ctr 2-1: inactive; HEK293 MPD ctr-1: 15%*; TRPC6 inh conf: 75%*

Results for O=C(CCN1CCCCO1)N1CCCC(Nc2ccc(F)c(F)c2)C1 (stereo not drawn) ?
TRPC6 inhibitor: -5.8*; TRPC6 act: inactive; TRPC4 agonist: inactive; Kir21 block: 0; TRPC4 inh: inactive; TRPC4 potent: inactive; HEK293 MPD ctr-2: inactive; HEK293 MPD ctr 2-2: inactive; TRPC4 ctr mod: 8.5%*; TRPC4/MOR inh 2: inactive; TRPC6 inh conf: 46%*

What do the screens show for `Cc1ccc(-c2nn3c(C)nnc3s2)cc1NC(=O)c1cccnc1`?
TRPC6 inhibitor: -9.7*; TRPC6 act: inactive; TRPC4 agonist: inactive; Kir21 block: -1.6; TRPC4 inh: inactive; TRPC4 potent: inactive; HEK293 MPD ctr-2: -244%*; HEK293 MPD ctr 2-2: inactive; TRPC4 ctr mod: -43%*; TRPC4/MOR inh 2: 40%*; TRPC6 inh conf: inactive; TRPC6 act conf: inactive

What do the screens show for `CCOC(=O)c1ccc(NC(=S)N2CCCC(C)C2)cc1` (stereo not drawn)?
TRPC6 inhibitor: -5*; TRPC6 act: inactive; TRPC4 agonist: inactive; Kir21 block: 0.99; TRPC4 inh: inactive; TRPC4 potent: inactive; HEK293 MPD ctr-2: inactive; HEK293 MPD ctr 2-2: inactive; TRPC4 ctr mod: inactive; TRPC4/MOR inh 2: inactive; TRPC6 inh conf: inactive; TRPC6 act conf: inactive

How did CN(CC(=O)NCCc1ccccc1)S(=O)(=O)c1ccc(Br)s1 do in these assays?
TRPC6 inhibitor: inactive; TRPC6 act: inactive; TRPC4 agonist: inactive; Kir21 block: 0; TRPC4 inh: inactive; TRPC4 potent: inactive

How did CCOc1ccccc1Nc1cc(C)nc2ccc(C)cc12 do in these assays?
TRPC6 inhibitor: -7.7*; TRPC6 act: inactive; TRPC4 agonist: inactive; Kir21 block: -3.2; TRPC4 inh: inactive; TRPC4 potent: inactive; TRPC4 spec 2: 46%*; TRPC4 spec: -13%*; HEK293 MPD ctr 2-1: inactive; HEK293 MPD ctr-1: -209%*; TRPC6 inh conf: 62%*; TRPC6 act conf: inactive

Results for Cc1ccc(NC(=O)Cc2nnc(SCC(=O)NC3CCCC3)n2C)c(C)c1 ?
TRPC6 inhibitor: inactive; TRPC6 act: inactive; TRPC4 agonist: inactive; Kir21 block: 0.24; TRPC4 inh: inactive; TRPC4 potent: inactive

Results for Cc1ccc(NC(=O)CNCCCN2CCOCC2)cc1S(=O)(=O)N1CCCCC1 ?
TRPC6 inhibitor: inactive; TRPC6 act: inactive; TRPC4 agonist: inactive; Kir21 block: 0.8; TRPC4 inh: inactive; TRPC4 potent: inactive

What do the screens show for `COC(=O)c1[nH]c2cc(C)ccc2c1NC(=O)CN1CCCc2ccccc21`?
TRPC6 inhibitor: -11*; TRPC6 act: inactive; TRPC4 agonist: inactive; Kir21 block: -1.4; TRPC4 inh: inactive; TRPC4 potent: inactive; TRPC4 spec 2: inactive; TRPC4 spec: -10%*; HEK293 MPD ctr 2-1: inactive; HEK293 MPD ctr-1: inactive; TRPC6 inh conf: inactive; TRPC6 act conf: inactive

How did Cc1cccc(NCc2ccc(Br)cc2)n1 do in these assays?
TRPC6 inhibitor: inactive; TRPC6 act: inactive; TRPC4 agonist: inactive; Kir21 block: -1; TRPC4 inh: inactive; TRPC4 potent: inactive
